For 17 molecules, ILS and Cures results are on record in ChEMBL document CHEMBL1122207, “Antitumor agents. 2. Bisguanylhydrazones of anthracene-9,10-dicarboxaldehydes” (1982).

What all share (format): functional
Test [1] concerns Mus musculus. The test is described as follows: Percent increase in median life span of BDF1 mice with B-16 melanoma at dose 6 mg/kg administered intraperitoneally. Particulars: BDF1, B16, ip, route intraperitoneal. An outline of the steps:
(§1)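 BDF1 mice were implanted ip with a homogenate from 0.05 g of B-16 melanoma. Ip dosing ran on days 1-9, starting 24 h after implant, in dose-response studies following NCI protocols. The read-out was percent increase in life span (ILS). T/C ≥125% was taken as significant.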

The subject of test [2] is Mus musculus. The test is described as follows: Percent increase in median life span of BDF1 mice with P-388 leukemia at dose 12.5 mg/kg administered intraperitoneally. To be noted: BDF1, P388, ip, route intraperitoneal.
For test [3], the species on record is Mus musculus. The test is described as follows: Anticancer activity measured as the number of survivors of the total treated mice with P-388 leukemia at 30 days. The gist of the method:
(§2)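 BDF1 or CDF1 mice given 10^6 ascitic P-388 leukemia cells ip, then treated ip on days 1, 5 and 9. Cures are survivors over total treated at 30 days.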

The species entered for test [4] is Mus musculus. The test is described as follows: Number of survivors of the total treated mice with B-16 melanoma, at 60 days. The gist of the method: (§3)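 BDF1 mice were implanted ip with a homogenate from 0.05 g of B-16 melanoma and dosed ip on days 1-9. Cures are survivors over total at 60 days.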
Test [5] has as its system Mus musculus. The test is described as follows: Percent increase in median life span of BDF1 mice with P-388 leukemia at dose 3.1 mg/kg administered intraperitoneally. To be noted: BDF1, P388, ip, route intraperitoneal.
Test [6] has as its system Mus musculus. The test is described as follows: Percent increase in median life span of BDF1 mice with B-16 melanoma at dose 3.1 mg/kg administered intraperitoneally. Particulars: BDF1, B16, ip, route intraperitoneal. An outline of the steps:
as §1

The species entered for test [7] is Mus musculus. The test is described as follows: Cures is the number of survivors of the total treated mice (10) with B-16 melanoma, at 60 days. The gist of the method: as §3
The species named for test [8] is Mus musculus. The test is described as follows: Cures is the number of survivors of the total treated mice (6) with P-388 leukemia, at 30 days. The gist of the method: as §2
The subject of test [9] is Mus musculus. The test is described as follows: Percent increase in median life span of BDF1 mice with P-388 leukemia at dose 50 mg/kg administered intraperitoneally. To be noted: BDF1, P388, ip, route intraperitoneal.
Test [10] relates to Mus musculus. The test is described as follows: Percent increase in median life span of BDF1 mice with B-16 melanoma at dose 12.5 mg/kg administered intraperitoneally. To be noted: BDF1, B16, ip, route intraperitoneal. The gist of the method: as §1
Test [11] concerns Mus musculus. The test is described as follows: Percent increase in median life span of BDF1 mice with B-16 melanoma at dose 50 mg/kg administered intraperitoneally. To be noted: BDF1, B16, ip, route intraperitoneal. The gist of the method:
as §1

The test system of test [12] is Mus musculus. The test is described as follows: Percent increase in median life span of BDF1 mice with P-388 leukemia at dose 25 mg/kg administered intraperitoneally. Particulars: BDF1, P388, ip, route intraperitoneal.
The subject of test [13] is Mus musculus. The test is described as follows: Percent increase in median life span of BDF1 mice with B-16 melanoma at dose 12 mg/kg administered intraperitoneally. Particulars: BDF1, B16, ip, route intraperitoneal. The gist of the method:
as §1

Test [14] relates to Mus musculus. The test is described as follows: Percent increase in median life span of BDF1 mice with P-388 leukemia at dose 200 mg/kg administered intraperitoneally. Particulars: BDF1, P388, ip, route intraperitoneal.
In test [15] the test system is Mus musculus. The test is described as follows: Percent increase in median life span of BDF1 mice with P-388 leukemia at dose 100 mg/kg administered intraperitoneally. Particulars: BDF1, P388, ip, route intraperitoneal.
Test [16] has as its system Mus musculus. The test is described as follows: Percent increase in median life span of BDF1 mice with B-16 melanoma at dose 25 mg/kg administered intraperitoneally. To be noted: BDF1, B16, ip, route intraperitoneal. The gist of the method:
as §1

The species named for test [17] is Mus musculus. The test is described as follows: Cures is the number of survivors of the total treated mice (12) with P-388 leukemia, at 30 days. The gist of the method:
as §2

Test [18] concerns Mus musculus. The test is described as follows: Percent increase in median life span of BDF1 mice with P-388 leukemia administered intraperitoneally.
The test system of test [19] is Mus musculus. The test is described as follows: Percent increase in median life span of BDF1 mice with B-16 melanoma administered intraperitoneally. An outline of the steps:
as §1

`Br.Br.CN(/N=C/c1c2ccccc2c(/C=N/N(C)C(=N)N)c2ccccc12)C(=N)N` had an ILS at 6 mg/kg in the test on Mus musculus [1] of 50%. This molecule also had an ILS at 12.5 mg/kg in the test on Mus musculus [2] of 91%. Further, the Cures in the test listed under Mus musculus [3] and in the test filed under Mus musculus [4] was 0 each time.
`Cl.Cl.Fc1ccc2c(/C=N/NC3=NCCN3)c3cc(F)ccc3c(/C=N/NC3=NCCN3)c2c1`: the ILS at 3.1 mg/kg came out at 135% with Mus musculus [5] and 111% in the test on Mus musculus [6]. The Cures in the test filed under Mus musculus [7] and in the test listed under Mus musculus [8] was 1 in each case.
`COc1ccc(OC)c2c(/C=N/NC3=NCCN3)c3ccccc3c(/C=N/NC3=NCCN3)c12.Cl.Cl`: the ILS at 50 mg/kg with Mus musculus [9] worked out at 50%. The Cures in the test listed under Mus musculus [3] and in the test listed under Mus musculus [4] was 0 in each case. Also, the ILS at 12.5 mg/kg with Mus musculus [10] came to 64%.
Molecule `CCCCC1(CCCC)CN=C(N/N=C/c2c3ccccc3c(/C=N/NC3=NCC(CCCC)(CCCC)CN3)c3ccccc23)NC1.Cl.Cl` came in with a Cures in the test listed under Mus musculus [4] of 0. Further, the ILS at 50 mg/kg in the test with Mus musculus [11] was determined as 0%.
`C(=N\NC1=NCCCCC1)/c1c2ccccc2c(/C=N/NC2=NCCCCC2)c2ccccc12.Cl.Cl`: the ILS at 25 mg/kg in the test with Mus musculus [12] amounted to 95%. In the test on Mus musculus [13], this molecule gave an ILS at 12 mg/kg of 35%. In addition, the Cures in the test listed under Mus musculus [3] and in the test listed under Mus musculus [4] was 0 in each case.
Turning to `C(=N\NC1=NCCN1)/C1c2ccccc2C(/C=N/NC2=NCCN2)c2ccccc21.Cl.Cl` (stereo not drawn), the values for the ILS at 12.5 mg/kg with Mus musculus [2] and with Mus musculus [10] were 72% and 100%, respectively. The molecule also returned a Cures in the test listed under Mus musculus [4] of 0.
For `CCCCCCCCCCCCCCCC/N=C(\N)N/N=C/c1c2ccccc2c(/C=N/N/C(N)=N/CCCCCCCCCCCCCCCC)c2ccccc12.Cl.Cl`, in the test with Mus musculus [14], the ILS at 200 mg/kg came out at 0%. Also, the Cures in the test listed under Mus musculus [3] and in the test filed under Mus musculus [4] was 0 each time. Besides, the increase in lifespan (ILS) at 50 mg/kg in the test on Mus musculus [11] came out at 0%.
For the molecule `Cl.Cl.Fc1cccc2c(/C=N/NC3=NCCN3)c3c(F)cccc3c(/C=N/NC3=NCCN3)c12`, the increase in lifespan (ILS) at 100 mg/kg in the test with Mus musculus [15] was determined as 140%. Also, the Cures is listed as 5 in the test filed under Mus musculus [7] and 1 in the test filed under Mus musculus [8]. In addition, the ILS at 50 mg/kg with Mus musculus [11] was found to be 194%.
In the test with Mus musculus [9], `Cl.Cl.N=C(N/N=C/c1c2ccccc2c(/C=N/NC(=N)Nc2ccccc2)c2ccccc12)Nc1ccccc1` gave an ILS at 50 mg/kg of 67%. This molecule came in with an ILS at 6 mg/kg in the test on Mus musculus [1] of 50%. Besides, the Cures in the test filed under Mus musculus [3] and in the test filed under Mus musculus [4] was 0 throughout.
`Cl.Cl.Cl.Cl.N=C(NCc1ccccn1)N/N=C/c1c2ccccc2c(/C=N/NC(=N)NCc2ccccn2)c2ccccc12` showed an increase in lifespan (ILS) at 50 mg/kg with Mus musculus [9] of 95%. In the test with Mus musculus [16], the increase in life span (ILS) at 25 mg/kg stood at 74%. Moreover, the Cures in the test listed under Mus musculus [3] and in the test filed under Mus musculus [4] was 0 each time.
Consider `Cl.Cl.Cl.Cl.N=C(NCc1cccnc1)N/N=C/c1c2ccccc2c(/C=N/NC(=N)NCc2cccnc2)c2ccccc12`, for which the ILS at 25 mg/kg with Mus musculus [12] was 114%; in the test on Mus musculus [16], 77%. The Cures in the test filed under Mus musculus [8] was 1; in the test filed under Mus musculus [4], 0.
`Cl.Cl.Cl.Cl.N=C(NCc1ccncc1)N/N=C/c1c2ccccc2c(/C=N/NC(=N)NCc2ccncc2)c2ccccc12` yielded an ILS at 25 mg/kg with Mus musculus [16] of 78%. Further, the ILS at 12.5 mg/kg in the test with Mus musculus [2] turned out to be 90%. In addition, the Cures in the test listed under Mus musculus [3] and in the test filed under Mus musculus [4] was 0 each time.
In the test with Mus musculus [16], `C(=C\c1c2ccccc2c(/C=C/C=N/NC2=NCCN2)c2ccccc12)/C=N/NC1=NCCN1.Cl.Cl` had an ILS at 25 mg/kg of 46%. This molecule also came in with an ILS at 200 mg/kg in the test on Mus musculus [14] of 36%. Besides, the Cures in the test filed under Mus musculus [3] and in the test listed under Mus musculus [4] was 0 in each case.
In the test with Mus musculus [14], `CC1(/C=N/NC2=NCCN2)c2ccccc2C(C)(/C=N/NC2=NCCN2)c2ccccc21` (stereo not drawn) had an ILS at 200 mg/kg of 0%. Moreover, the increase in life span (ILS) at 50 mg/kg in the test with Mus musculus [11] was 0%.
Molecule `C(=N\NC1=NCCCN1)/c1c2ccccc2c(/C=N/NC2=NCCCN2)c2ccccc12.Cl.Cl` displayed an ILS at 12 mg/kg with Mus musculus [13] of 106%. Moreover, the Cures in the test listed under Mus musculus [17] worked out at 1; in the test filed under Mus musculus [4], 0. The ILS at 12.5 mg/kg in the test on Mus musculus [2] stood at 82%.
`CC(C)(C)c1ccc2c(/C=N/NC3=NCCN3)c3ccccc3c(/C=N/NC3=NCCN3)c2c1.Cl.Cl`: the ILS with Mus musculus [18] and in the test on Mus musculus [19] was 0% each time. The Cures in the test listed under Mus musculus [3] and in the test listed under Mus musculus [4] was 0 in each case.
`Cl.Cl.N/C(=N\N=C\c1c2ccccc2c(/C=N/N/C(N)=N/CCO)c2ccccc12)NCCO` returned an ILS at 25 mg/kg in the test with Mus musculus [12] of 90%. Besides, the increase in life span (ILS) at 12 mg/kg in the test with Mus musculus [13] came to 80%. For the same molecule, the Cures in the test filed under Mus musculus [3] is 0; in the test listed under Mus musculus [7], 1.
